The record followed here is ChEMBL document CHEMBL4261570, “Design, Synthesis and Preliminary Antimicrobial Evaluation of N-Alkyl Chain Tethered C-5 Functionalized Bis-Isatins” (Medchemcomm, 2017).

The subject of data set [1] is Giardia intestinalis. Description: Antiparasitic activity against Giardia lamblia WB trophozoites assessed as parasite growth inhibition after 48 hrs by ATP bioluminescence-based CellTiter-Glo luminescent cell viability assay. To be noted: Giardia duodenalis. The class given is functional, organism-based. The essentials: (§1)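 Trophozoites kept axenically in TYI-S-33 with penicillin and streptomycin. Each well held 5000 trophozoites and was incubated 48 h at 37 °C under anaerobic conditions in a GasPak pouch. Read-out was CellTiter-Glo ATP luminescence. Controls were 0.5% DMSO vehicle and 30 μM metronidazole. Primary screen at 50 μM in duplicate; hits were those above 50% inhibition. EC50 came from triplicate 8-point series (0.39–50 μM) and dose-response curves.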
In general terms: ATP-based viability assays read luminescence as a measure of living cells.

Data set [2] concerns Entamoeba histolytica. Description: Antiparasitic activity against Entamoeba histolytica HM-1:IMSS trophozoites assessed as parasite growth inhibition after 48 hrs by ATP bioluminescence-based CellTiter-Glo luminescent cell viability assay. The class given is functional, organism-based. The gist of the method:
as §1

In a further data set the test system is Trichomonas vaginalis. Description: Antiparasitic activity against Trichomonas vaginalis assessed as parasite growth inhibition at 50 uM after 24 hrs by hemacytometer relative to control. To be noted: read-out: GI. Type of data set: functional. The essentials: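 G3 strain cultured in TYM Diamond's medium in 15 mL tubes, with compound in DMSO. Controls were untreated and 0.1% DMSO. After 24 h, cells were counted by hemacytometer and normalized to the DMSO controls. Screening was at 50 μM. IC50 came from titrations of 5–40 μM with variable-slope regression, 4 independent trials on different days, and was then re-confirmed.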

Data set [3] deals with Giardia intestinalis. In words: Antiparasitic activity against Giardia lamblia WB trophozoites assessed as parasite growth inhibition at 50 uM after 48 hrs by ATP bioluminescence-based CellTiter-Glo luminescent cell viability assay relative to control. To be noted: Giardia duodenalis, read-out: GI. Type of data set: functional. The essentials: as §1
Data set [4] concerns Entamoeba histolytica. Description: Antiparasitic activity against Entamoeba histolytica HM-1:IMSS trophozoites assessed as parasite growth inhibition at 50 uM after 48 hrs by ATP bioluminescence-based CellTiter-Glo luminescent cell viability assay relative to control. The following applies: read-out: GI. Type of data set: functional. The gist of the method: as §1
In data set [5] the test system is Aspergillus parasiticus. Description: Antifungal activity against Aspergillus parasiticus NRRL5862 assessed as fungal growth at 500 uM after 24 hrs by microtiter plate liquid bioassay (reference value: 100%). Type of data set: functional. The essentials:
(§2)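 A. parasiticus grown at 35 °C on PDA. Liquid assay in RPMI 1640, 3 × 104 to 5 × 10^4 CFU per mL, triplicate wells, 35 °C. Compounds in DMSO (<2% in media). No-treatment wells carry matched DMSO. Wells scored visually 0–4 versus the no-treatment control: 0 clear, 1 25%, 2 50%, 3 75%, 4 no reduction. Scoring follows CLSI M38-A.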

Data set [6] relates to Aspergillus parasiticus. In words: Antifungal activity against Aspergillus parasiticus NRRL5862 assessed as fungal growth at 500 uM after 48 hrs by microtiter plate liquid bioassay (reference value: 100%). The class given is functional. The gist of the method:
as §2

Data set [7] has as its system Saccharomyces cerevisiae. Description: Antifungal activity against Saccharomyces cerevisiae BY4741 assessed as fungal growth at 500 uM after 24 hrs by microtiter plate liquid bioassay (reference value: 100%). Type of data set: functional.
The subject of data set [8] is Saccharomyces cerevisiae. Description: Antifungal activity against Saccharomyces cerevisiae BY4741 assessed as fungal growth at 500 uM after 48 hrs by microtiter plate liquid bioassay (reference value: 100%). Type of data set: functional.
The test system of data set [9] is Lacticaseibacillus rhamnosus. In words: Toxicity in Lactobacillus rhamnosus ATCC 53103 at 100 uM measured after overnight incubation by disc diffusion method. The class given is organism-based, GG. The following applies: in vivo. The gist of the method:
(§3)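 Grown in Lactobacilli MRS at 37 °C under anaerobic conditions. Blank 6 mm discs were soaked 20 min at room temperature in a 100 μM working dilution in medium. Discs were placed on streaked agar alongside DMSO vehicle and antibiotic discs (levofloxacin, gentamicin), incubated overnight at 37 °C, and zones of inhibition measured in mm.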

The subject of data set [10] is Limosilactobacillus reuteri. In words: Toxicity in Lactobacillus reuteri ATCC 23272 at 100 uM measured after overnight incubation by disc diffusion method. The class given is organism-based. To be noted: in vivo. The gist of the method: as §3
On the technique in general: A growth-free zone around the sample is the usual read-out of agar diffusion tests.

Data set [11] has as its system Lactobacillus acidophilus. In words: Toxicity in Lactobacillus acidophilus ATCC 43560 at 100 uM measured after overnight incubation by disc diffusion method. Type of data set: organism-based. The following applies: in vivo. The essentials:
as §3

Another data set deals with Escherichia coli. In words: Toxicity in Escherichia coli K-12 MG1655 at 100 uM measured after overnight incubation by disc diffusion method. The class given is organism-based, K-12 substr. MG1655. The following applies: in vivo. The essentials:
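Grown in Luria broth at 37 °C under aerobic conditions. Blank 6 mm discs were soaked 20 min at room temperature in a 100 μM working dilution in medium. Discs were placed on streaked agar alongside DMSO vehicle and antibiotic discs (levofloxacin, gentamicin), incubated overnight at 37 °C, and inhibition zones measured in mm.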

Molecules are shown by their SMILES.

As for `Cc1ncc([N+](=O)[O-])n1CCO` [METRONIDAZOLE], the IC50 is 6.4 µM with Giardia intestinalis [1] and 5 µM in the data set with Entamoeba histolytica [2].
As for `O=C1C(=O)N(CCCCCBr)c2ccccc21`, the inhibition of growth at 50 µM in the data set with Trichomonas vaginalis worked out at 71.4%; in the data set with Giardia intestinalis [3], 25.8%; with Entamoeba histolytica [4], 100%. Besides, the IC50 in the data set with Entamoeba histolytica [2] worked out at 23 µM. Besides, the Activity in the data set with Aspergillus parasiticus [5] is recorded as 75 - 100%; in the data set on Aspergillus parasiticus [6] it was 100%; with Saccharomyces cerevisiae [7] it was 0%; in the data set on Saccharomyces cerevisiae [8], 50%; in data set [9], “Non-Toxic”; in data set [10], “Non-Toxic”. Besides, the Activity result (in data set [11]; with Escherichia coli) was “Non-Toxic” each time.

Usually IC50 stands for the point on the concentration scale where inhibition reaches its midpoint.
